Tests used:
Type in all cases: in vitro ADME
[1] = system: glutathione-S-transferases (GSTs); test: Glutathione conjugation in rat liver S9; conditions: rat enzymes
Outline: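 Rat liver S9 (10 mg/mL) in 0.1 M potassium phosphate, pH 7.4, with test compound 100 μM and MgCl2 1 mM (final), preincubated 5 min at 37 °C. Reaction started with glutathione 0.2 mM final. Controls: acetaminophen as positive, no-glutathione as negative. Samples taken over 0–120 min, quenched in cold methanol with internal standard. Parent measured by HILIC LC-MS/MS; % intact at 120 min vs time zero, mean ± %CV.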

[2] = system: uridine glucuronosyl transferases (UGTs); test: Glucuronide conjugation in rat liver S9 with UDPGA; conditions: rat liver S9 + UDP glucuronic acid, 2 h
[3] = system: uridine glucuronosyl transferases (UGTs); test: Glucuronide conjugation in human liver S9 with UDPGA; conditions: human liver S9 + UDP glucuronic acid, 2 h
[4] = system: Phase II conjugative enzymes; test: Phase II conjugation reactions; conditions: rat enzymes (printed: rat microsomes)
Outline: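 Three rat liver S9 incubations in pH 7.4 phosphate at 37 °C, each with test compound 100 μM and MgCl2 1 mM. Glucuronidation used 2 mg/mL S9 activated with alamethicin on ice 15 min, plus UDPGA 5 mM. Sulfation used 2 mg/mL S9 plus PAPS 0.2 mM. Glutathione conjugation used 10 mg/mL S9 plus glutathione 0.2 mM. Parent loss by LC-MS/MS over 120 min.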

[5] = system: sulfotransferases (SULTs); test: Sulfoconjugation in rat liver S9 with PAPS; conditions: rat liver S9, 2 h
Outline: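 Sulfotransferase reaction in rat liver S9 (2 mg/mL), 0.1 M potassium phosphate pH 7.4, with 1 mM MgCl2 and test compound at 100 μM final. After 5 min preincubation at 37 °C, PAPS was added to 0.2 mM. Controls: 7-hydroxycoumarin as positive, PAPS-free as negative. Aliquots to 120 min stopped with ice-cold methanol plus internal standard. LC-MS/MS of parent; percent intact relative to time zero.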

SMILES	formation of glutathione conjugates (in words) [1]	stability towards Phase II conjugative enzymes (in words) [4]	also measured
CN[C@@H]1[C@H](O)[C@H](NC)[C@H]2O[C@]3(O)[C@H](O[C@@H]2[C@H]1O)O[C@H](C)C[C@H]3NC(=O)Cc1cc(Cl)ccn1 [Compound 1544]	formed glutathione conjugates		
CN[C@@H]1[C@H](O)[C@H](NC)[C@H]2O[C@]3(O)[C@H](O[C@@H]2[C@H]1O)O[C@H](C)C[C@H]3NC(=O)Cc1ccc(O)cn1 [Compound 1810]		complete stability	% parent compound remaining intact [2]: above 93%; % parent compound remaining intact [3]: above 93%
CN[C@@H]1[C@H](O)[C@H](NC)[C@H]2O[C@]3(O)[C@H](O[C@@H]2[C@H]1O)O[C@H](C)C[C@H]3NC(=O)Cc1ccc(Cl)cn1 [Compound 1599]		complete stability	
CN[C@@H]1[C@H](O)[C@H](NC)[C@H]2O[C@]3(O)[C@H](O[C@@H]2[C@H]1O)O[C@H](C)C[C@H]3NC(=O)Cc1cc(Cl)c(OC)cn1 [Compound 1878]	formed glutathione conjugates		
CN[C@@H]1[C@H](O)[C@H](NC)[C@H]2O[C@]3(O)[C@H](O[C@@H]2[C@H]1O)O[C@H](C)C[C@H]3NC(=O)Cc1cc(Cl)c(C)cn1 [Compound 1666]	formed glutathione conjugates		sulfoconjugation (in words) [5]: no metabolism
CN[C@@H]1[C@H](O)[C@H](NC)[C@H]2O[C@]3(O)[C@H](O[C@@H]2[C@H]1O)O[C@H](C)C[C@H]3NC(=O)Cc1cc(Cl)c(F)cn1 [Compound 1661]		complete stability	
CN[C@@H]1[C@H](O)[C@H](NC)[C@H]2O[C@]3(O)[C@H](O[C@@H]2[C@H]1O)O[C@H](C)C[C@H]3NC(=O)Cc1ccc(F)cn1 [Compound 1445]		complete stability	
